From ChEMBL document CHEMBL3580574, “Design, Synthesis, and Biological Evaluation of Hexacyclic Tetracyclines as Potent, Broad Spectrum Antibacterial Agents” (J Med Chem, 2015)
Converted amounts (≈) assume the structure as drawn.

What was measured:
Assay type in all cases: functional
Enterococcus faecium = experiment: Antibacterial activity against tet(M) tetracycline-resistant Enterococcus faecium 404 assessed as bacterial growth inhibition by susceptibility testing assay; settings: Enterococcus faecium, 404; read-out: MIC
Streptococcus pneumoniae = experiment: Antibacterial activity against tet(M) tetracycline-resistant Streptococcus pneumoniae 160 assessed as bacterial growth inhibition by susceptibility testing assay; settings: Streptococcus pneumoniae, 160; read-out: MIC
Staphylococcus aureus [1] = experiment: Antibacterial activity against Staphylococcus aureus 101 ATCC 29213 assessed as bacterial growth inhibition by susceptibility testing assay; settings: Staphylococcus aureus, 101 ATCC 29213; read-out: MIC
In short: (§1)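 Broth microdilution MIC per CLSI in cation-adjusted Mueller Hinton broth, made fresh and held at 4 °C before testing. Medium supplemented with lysed horse blood where appropriate. Compound stocks prepared and serially diluted in sterile deionized water. Runs were accepted against QC ranges for comparator antibiotics and ATCC QC strains.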

Escherichia coli [2] = experiment: Antibacterial activity against tet(A) tetracycline-resistant Escherichia coli 155 assessed as bacterial growth inhibition by susceptibility testing assay; settings: Escherichia coli, 155; read-out: MIC
In short: (§2)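 Broth microdilution MIC per CLSI in 96-well plates; compound stocks prepared and serially diluted in sterile deionized water; cation-adjusted Mueller Hinton broth prepared fresh and held at 4 °C before testing, supplemented with lysed horse blood as appropriate; runs accepted when comparator antibiotics fell within QC ranges for appropriate ATCC quality control strains.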

Klebsiella pneumoniae = experiment: Antibacterial activity against Klebsiella pneumoniae 457 harboring CTX-M-15 gene assessed as bacterial growth inhibition by susceptibility testing assay; settings: Klebsiella pneumoniae, 457; read-out: MIC; in short: as §2
Burkholderia cenocepacia = experiment: Antibacterial activity against Burkholderia cenocepacia 240 assessed as bacterial growth inhibition by susceptibility testing assay; settings: Burkholderia cenocepacia, 240; read-out: MIC
In short: (§3)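 Medium supplemented with lysed horse blood where appropriate. Compound stocks prepared and serially diluted in sterile deionized water. Runs were accepted against QC ranges for comparator antibiotics and ATCC QC strains.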

Enterococcus faecalis = experiment: Antibacterial activity against tet(M) tetracycline-resistant Enterococcus faecalis 327 assessed as bacterial growth inhibition by susceptibility testing assay; settings: Enterococcus faecalis, 327; read-out: MIC; in short: as §2
Proteus mirabilis = experiment: Antibacterial activity against Proteus mirabilis 385 assessed as bacterial growth inhibition by susceptibility testing assay; settings: Proteus mirabilis, 385; read-out: MIC; in short: as §1
Staphylococcus aureus [3] = experiment: Antibacterial activity against methicillin-resistant, tet(M) tetracycline-resistant Staphylococcus aureus 161 assessed as bacterial growth inhibition by susceptibility testing assay; settings: Staphylococcus aureus, 161; read-out: MIC; in short: as §2
Acinetobacter baumannii = experiment: Antibacterial activity against tet(B) tetracycline-resistant Acinetobacter baumannii 250 assessed as bacterial growth inhibition by susceptibility testing assay; settings: Acinetobacter baumannii, 250; read-out: MIC; in short: as §2
Pseudomonas aeruginosa = experiment: Antibacterial activity against Pseudomonas aeruginosa 555 BAA-47 assessed as bacterial growth inhibition by susceptibility testing assay; settings: Pseudomonas aeruginosa, 555 BAA-47; read-out: MIC; in short: as §1
Escherichia coli [4] = experiment: Antibacterial activity against Escherichia coli 107 ATCC 25922 assessed as bacterial growth inhibition by susceptibility testing assay; settings: Escherichia coli, 107 ATCC 25922; read-out: MIC; in short: as §1
Staphylococcus aureus [5] = experiment: Antibacterial activity against tet(K) tetracycline-resistant Staphylococcus aureus 158 assessed as bacterial growth inhibition by susceptibility testing assay; settings: Staphylococcus aureus, 158; read-out: MIC
Enterobacter cloacae = experiment: Antibacterial activity against tet(A) tetracycline-resistant Enterobacter cloacae 603 assessed as bacterial growth inhibition by susceptibility testing assay; settings: Enterobacter cloacae, 603; read-out: MIC; in short: as §2
[6] = tested on: Stenotrophomonas maltophilia; experiment: Antibacterial activity against Stenotrophomonas maltophilia 256 assessed as bacterial growth inhibition by susceptibility testing assay; settings: Stenotrophomonas maltophilia, 256; read-out: MIC; in short: as §3

SMILES	MIC (Enterococcus faecium) [µg/mL]	MIC (Streptococcus pneumoniae) [µg/mL]	MIC (Staphylococcus aureus [1]) [µg/mL]	MIC (Escherichia coli [2]) [µg/mL]	MIC (Klebsiella pneumoniae) [µg/mL]	MIC (Burkholderia cenocepacia) [µg/mL]	MIC (Enterococcus faecalis) [µg/mL]	MIC (Proteus mirabilis) [µg/mL]	MIC (Staphylococcus aureus [3]) [µg/mL]	MIC (Acinetobacter baumannii) [µg/mL]	MIC (Pseudomonas aeruginosa) [µg/mL]	MIC (Escherichia coli [4]) [µg/mL]	MIC (Staphylococcus aureus [5]) [µg/mL]	MIC (Enterobacter cloacae) [µg/mL]	MIC [6] [µg/mL]
CN(C)[C@@H]1C(O)=C(C(N)=O)C(=O)[C@@]2(O)C(O)=C3C(=O)c4c(O)c5c(c(F)c4C[C@H]3C[C@@H]12)[C@@H]1[C@@H](CCN1CCO)CN5	1 (≈ 1.75 µM)	0.125 (≈ 0.218 µM)	2 (≈ 3.49 µM)	16 (≈ 27.9 µM)	4 (≈ 6.99 µM)	> 32	1 (≈ 1.75 µM)	8 (≈ 14 µM)	4 (≈ 6.99 µM)	> 32	32 (≈ 55.9 µM)	1 (≈ 1.75 µM)	0.25 (≈ 0.437 µM)	16 (≈ 27.9 µM)	32 (≈ 55.9 µM)
CCCN1CC[C@@]2(C)CNc3c(O)c4c(c(F)c3[C@@H]12)C[C@H]1C[C@H]2[C@H](N(C)C)C(O)=C(C(N)=O)C(=O)[C@@]2(O)C(O)=C1C4=O	4 (≈ 6.84 µM)	0.5 (≈ 0.855 µM)	0.5 (≈ 0.855 µM)	4 (≈ 6.84 µM)	16 (≈ 27.4 µM)	> 32	8 (≈ 13.7 µM)	32 (≈ 54.7 µM)	8 (≈ 13.7 µM)	16 (≈ 27.4 µM)	> 32	1 (≈ 1.71 µM)	0.125 (≈ 0.214 µM)	16 (≈ 27.4 µM)	4 (≈ 6.84 µM)
CN(C)[C@@H]1C(O)=C(C(N)=O)C(=O)[C@@]2(O)C(O)=C3C(=O)c4c(O)c5c(c(F)c4C[C@H]3C[C@@H]12)C1NCCC1CN5 (mixture of isomers)	1	0.5	2	1	2	> 32	2	0.5	4	> 32	32	0.5	0.5	8	> 32
CN(C)[C@@H]1C(O)=C(C(N)=O)C(=O)[C@@]2(O)C(O)=C3C(=O)c4c(O)cccc4[C@@](C)(O)[C@H]3C[C@@H]12 [TETRACYCLINE]			0.125 (≈ 0.281 µM)	> 64	8 (≈ 18 µM)		> 32	> 32	64 (≈ 144 µM)	> 32	> 32	1 (≈ 2.25 µM)		> 32	
CN(C)[C@@H]1C(O)=C(C(N)=O)C(=O)[C@@]2(O)C(O)=C3C(=O)c4c(O)c5c(c(F)c4C[C@H]3C[C@@H]12)[C@@H]1[C@@H](CCN1CCNCC(F)F)CN5	0.0625 (≈ 0.0983 µM)	≤ 0.0156	0.5 (≈ 0.787 µM)	4 (≈ 6.29 µM)	4 (≈ 6.29 µM)	32 (≈ 50.3 µM)	0.125 (≈ 0.197 µM)	8 (≈ 12.6 µM)	1 (≈ 1.57 µM)	8 (≈ 12.6 µM)	> 32	0.25 (≈ 0.393 µM)	0.0312 (≈ 0.0491 µM)	8 (≈ 12.6 µM)	4 (≈ 6.29 µM)
CC(=O)N(C)CCN1CCC2CNc3c(O)c4c(c(F)c3C21)C[C@H]1C[C@H]2[C@H](N(C)C)C(O)=C(C(N)=O)C(=O)[C@@]2(O)C(O)=C1C4=O (mixture of isomers)	32	4	4	32	> 32	> 32	> 32	> 32	> 32	> 32	> 32	8	1	> 32	> 32
CCN1CC[C@H]2CNc3c(O)c4c(c(F)c3[C@H]21)C[C@H]1C[C@H]2[C@H](N(C)C)C(O)=C(C(N)=O)C(=O)[C@@]2(O)C(O)=C1C4=O	0.0625 (≈ 0.112 µM)	≤ 0.0156	0.25 (≈ 0.449 µM)	0.25 (≈ 0.449 µM)	1 (≈ 1.8 µM)	16 (≈ 28.7 µM)	0.125 (≈ 0.225 µM)	1 (≈ 1.8 µM)	0.5 (≈ 0.898 µM)	2 (≈ 3.59 µM)	8 (≈ 14.4 µM)	0.0625 (≈ 0.112 µM)	0.0625 (≈ 0.112 µM)	0.5 (≈ 0.898 µM)	1 (≈ 1.8 µM)
